Experiment [1] is described as follows: Inhibition of starfish oocyte CDK1/cyclin B using [gamma 33P]ATP after 30 mins by scintillation counting. The arrangement: species or system Asteroidea. The method in brief:
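Native starfish M-phase oocyte CDK1/cyclin B, or recombinant human CDK5/p25, in buffer A pH 7.5 with heparin and BSA. Substrate histone H1 25 μg with 15 μM [γ-33P]ATP, 30 min at 30 °C. Stopped on P81 paper, washed in 1% phosphoric acid, counted by scintillation. Blank subtracted; % of maximal activity; DMSO dilution controls.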

Experiment [2] addresses Dual specificity tyrosine-phosphorylation-regulated kinase 1A (Rattus norvegicus, UniProt Q63470). In words: Inhibition of GST-tagged rat recombinant DYRK1A expressed in Escherichia coli using KKISGRLSPIMTEQ as substrate.
Experiment [3] concerns the target Cyclin-dependent kinase 5/CDK5 activator 1 (Homo sapiens, UniProt Q00535). In words: Inhibition of human recombinant CDK5/p25 using [gamma 33P]ATP after 30 mins by scintillation counting. Format: protein-complex assay. The gist of the method:
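Native starfish M-phase oocyte CDK1/cyclin B, or recombinant human CDK5/p25, in buffer A pH 7.5 with heparin and BSA. Stopped on P81 paper, washed in 1% phosphoric acid, counted by scintillation. Blank subtracted; % of maximal activity; DMSO dilution controls.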

Experiment [4] has as its target Glycogen synthase kinase-3 (Sus scrofa, UniProt B2LUN4+I6LNT8). The experiment can be described thus: Inhibition of porcine brain GSK3alpha/beta using GS1 as substrate. The gist of the method:
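Native GSK-3α/β purified from porcine brain, assayed as for CDK1. Buffer A pH 7.5 with heparin and BSA, 30 °C, 15 μM [γ-33P]ATP, phosphorylated GS-1 peptide as substrate. Read by P81 paper capture and scintillation counting. Activity as % of uninhibited control after blank subtraction.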

In experiment [5] the target is Dual specificity protein kinase CLK1 (Mus musculus, UniProt P22518). In words: Inhibition of GST-tagged mouse recombinant CLK1 expressed in Escherichia coli using GRSRSRSRSRSR as substrate.
Sequence of Dual specificity protein kinase CLK1 (P22518 whole entry): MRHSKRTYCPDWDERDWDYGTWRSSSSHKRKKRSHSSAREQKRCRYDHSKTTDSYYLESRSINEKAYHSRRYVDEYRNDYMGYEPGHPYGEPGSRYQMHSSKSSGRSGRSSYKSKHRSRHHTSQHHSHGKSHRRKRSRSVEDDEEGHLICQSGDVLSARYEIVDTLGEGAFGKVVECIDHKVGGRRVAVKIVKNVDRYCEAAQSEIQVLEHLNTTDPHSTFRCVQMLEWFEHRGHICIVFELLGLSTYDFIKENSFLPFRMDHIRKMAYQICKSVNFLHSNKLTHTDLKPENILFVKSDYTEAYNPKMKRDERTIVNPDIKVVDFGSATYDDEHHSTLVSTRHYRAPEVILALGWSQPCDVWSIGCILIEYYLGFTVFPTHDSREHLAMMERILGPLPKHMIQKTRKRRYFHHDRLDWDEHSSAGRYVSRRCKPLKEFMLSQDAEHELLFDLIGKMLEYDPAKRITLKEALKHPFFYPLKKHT

Sequence of Cyclin-dependent kinase 5/CDK5 activator 1 (Q00535 whole entry): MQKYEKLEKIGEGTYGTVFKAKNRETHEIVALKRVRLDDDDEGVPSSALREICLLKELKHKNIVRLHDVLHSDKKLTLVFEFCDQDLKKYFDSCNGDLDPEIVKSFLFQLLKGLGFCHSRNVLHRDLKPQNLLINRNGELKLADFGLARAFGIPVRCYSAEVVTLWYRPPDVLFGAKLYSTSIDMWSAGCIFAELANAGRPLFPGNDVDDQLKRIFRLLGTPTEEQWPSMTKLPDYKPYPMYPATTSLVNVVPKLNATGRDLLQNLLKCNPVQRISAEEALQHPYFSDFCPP
Sequence of Cyclin-dependent kinase 5/CDK5 activator 1 (Q15078 whole entry, further chain): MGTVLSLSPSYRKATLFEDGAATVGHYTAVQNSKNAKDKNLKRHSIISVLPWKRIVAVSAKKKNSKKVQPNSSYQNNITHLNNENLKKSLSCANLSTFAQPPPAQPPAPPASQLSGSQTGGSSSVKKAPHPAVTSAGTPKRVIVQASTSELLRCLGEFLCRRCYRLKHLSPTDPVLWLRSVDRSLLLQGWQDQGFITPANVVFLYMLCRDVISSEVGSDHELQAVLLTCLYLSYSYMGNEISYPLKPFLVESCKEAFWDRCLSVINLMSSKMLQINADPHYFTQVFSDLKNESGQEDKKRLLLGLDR

In general, IC50 refers to the concentration that inhibits the measured activity by half. In the case of `CN1CCCC[C@@H]1c1c(O)cc(O)c2c(=O)cc(-c3ccccc3)oc12`, the IC50 in experiment [1] was 1100 nM; in experiment [2], over 10000 nM; in experiment [3], 950 nM; in experiment [4] it was “>= 10 uM”; in experiment [5], over 10000 nM.

Consider `CN1CCCC[C@H]1c1c(O)cc(O)c2c(=O)cc(-c3ccccc3)oc12`, for which the IC50 in experiment [1] was 30 nM; in experiment [2], over 10000 nM; in experiment [3], 50 nM; in experiment [4] it was 1600 nM; in experiment [5] it was 2100 nM.

Turning to `COc1cc(O)c(C2CCCCN2)c2oc(-c3ccccc3)cc(=O)c12` (stereo unspecified), the IC50 in experiment [1], in experiment [2], in experiment [3], in experiment [4] and in experiment [5] was over 10000 nM throughout.

In the case of `CN1CCC[C@@H]1c1c(O)cc(O)c2c(=O)cc(-c3ccccc3)oc12`, the concentration for half-maximal inhibition (IC50) in experiment [1] is 390 nM; in experiment [2], over 10000 nM; in experiment [3] it was 570 nM; in experiment [4], 2600 nM; in experiment [5] it was 7400 nM.

Regarding `CN1CCC[C@H]1c1c(O)cc(O)c2c(=O)cc(-c3ccccc3)oc12`, the half-inhibitory concentration (IC50) is over 10000 nM in experiment [2], 40 nM in experiment [3], 720 nM in experiment [4] and 670 nM in experiment [5].

As for `CCCCC[C@@H](NC)c1c(O)cc(O)c2c(=O)cc(-c3ccccc3)oc12`, the concentration for half-maximal inhibition (IC50) in experiment [1] is 520 nM; in experiment [2], over 10000 nM; in experiment [3] it was 270 nM; in experiment [4], 4100 nM; in experiment [5], over 10000 nM.

On to `CCCCC[C@H](NC)c1c(O)cc(O)c2c(=O)cc(-c3ccccc3)oc12`, for which the IC50 in experiment [1] was 5400 nM; in experiment [2] it was over 10000 nM; in experiment [3], 2100 nM; in experiment [4], over 10000 nM; in experiment [5], over 10000 nM.

For `CN1CCCC1c1c(O)cc(O)c2c(=O)cc(-c3ccccc3)oc12` (racemic), the concentration for half-maximal inhibition (IC50) in experiment [1] was 50 nM; in experiment [2], over 10000 nM; in experiment [3] it was 90 nM; in experiment [4], 1300 nM; in experiment [5] it was 1600 nM.

Regarding `O=c1cc(-c2ccccc2)oc2c(C3CCCN3)c(O)cc(O)c12` (racemic), the concentration for half-maximal inhibition (IC50) in experiment [1] is 1600 nM; in experiment [2], over 10000 nM; in experiment [3], 1100 nM; in experiment [4], over 10000 nM; in experiment [5] it was over 10000 nM.

Consider `CCCCCC(NC)c1c(O)cc(O)c2c(=O)cc(-c3ccccc3)oc12` (racemic), for which the IC50 is 1100 nM in experiment [1]; over 10000 nM in experiment [2]; 520 nM in experiment [3]; 5200 nM in experiment [4]; over 10000 nM in experiment [5].

`CN1CCCCC1c1c(O)cc(O)c2c(=O)cc(-c3ccccc3)oc12` (racemic): the IC50 in experiment [1] is 90 nM; in experiment [2], over 10000 nM; in experiment [3], 1700 nM; in experiment [4], 5100 nM; in experiment [5], 8500 nM.

On to `O=c1cc(-c2ccccc2)oc2c(C3CCCCN3)c(O)cc(O)c12` (racemic), for which the IC50 is 5000 nM in experiment [1]; over 10000 nM in experiment [2]; 5500 nM in experiment [3]; over 10000 nM in experiment [4]; over 10000 nM in experiment [5].

`CN1CC[C@H](c2c(O)cc(O)c3c(=O)cc(-c4ccccc4Cl)oc23)[C@H](O)C1` (single isomer, unassigned) [ALVOCIDIB]: the IC50 in experiment [1] came out at 90 nM; in experiment [4], 360 nM.

On to `COc1cc(O)c(C2CCCCN2C)c2oc(-c3ccccc3)cc(=O)c12` (stereo unspecified) [BUCHENAVIANINE], for which the IC50 in experiment [1], in experiment [2], in experiment [3], in experiment [4] and in experiment [5] was over 10000 nM throughout.

(Values after ChEMBL document CHEMBL2029219, “Synthesis, biological evaluation, and molecular modeling of natural and unnatural flavonoidal alkaloids, inhibitors of kinases” (J Med Chem, 2012).)
